Reference: ChEMBL document CHEMBL4819008, “Design, synthesis, and evaluation of "dual-site"-binding diarylpyrimidines targeting both NNIBP and the NNRTI adjacent site of the HIV-1 reverse transcriptase” (Eur J Med Chem, 2021)

What was measured:
[1] = test system: Human immunodeficiency virus 1; experiment: Antiviral activity against wild type HIV-1 3B infected in human MT4 cells assessed as inhibition of virus-induced cytopathic effect measured after 5 days by MTT assay; type: functional, organism-based; details: Human immunodeficiency virus 1, 3B, MT4, 120 h
How it was run: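 MT-4 cells at 6 × 10^5 cells/mL were infected with virus stock at 100–300 CCID50 in the presence of serial 5-fold compound dilutions, in triplicate wells. Viability was read by MTT reduction 5 days after infection, with absorbance at 540 and 690 nm and the median OD of three wells used. EC50 is the concentration giving 50% protection from viral cytopathicity.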

[2] = Cytotoxicity against human MT4 cells assessed as reduction in cell viability measured after 5 days by MTT assay; type: cell-based; details: time 5 day
How it was run: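 Mock-infected MT-4 cells (6 × 10^5 cells/mL) were run in parallel with the infected wells, under serial 5-fold compound dilutions in triplicate. MTT viability was read after 5 days and the median OD of three wells used. CC50 is the concentration that reduced OD540 of the mock-infected cells by 50%.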

[3] = Antiviral activity against HIV-2 ROD infected in human MT4 cells assessed as protection against virus-induced cytopathic effect measured after 5 days by MTT assay; details: Human immunodeficiency virus 2, ISOLATE ROD, MT4, 120 h
[4] = test system: Human immunodeficiency virus 1; experiment: Antiviral activity against HIV-1 harboring reverse transcriptase Y181C mutant infected in human MT4 cells assessed as inhibition of virus induced cytopathic effect measured after 5 days by MTT assay; type: functional, organism-based; details: Human immunodeficiency virus 1, MT4, 120 h
How it was run: (§1)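 MT-4 cells, exponentially growing, resuspended at 6 × 10^5 cells/mL and infected with the mutant HIV-1 stock at 100–300 CCID50. Compounds were added as 5-fold serial dilutions, in triplicate wells, alongside mock-infected wells. After 5 days, viability was read by MTT reduction at 540 and 690 nm using the median OD of three wells. EC50 is the concentration giving 50% protection from viral cytopathogenicity.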

[5] = test system: Human immunodeficiency virus 1; experiment: Antiviral activity against wild type HIV1 NL4-3 infected in human TZM-bl cells assessed as reduction in viral infection measured after 1 day by luciferase reporter gene assay based luminiscence assay; type: functional, organism-based; details: Human immunodeficiency virus 1, NL4-3, TZM-bl, 24 h
How it was run: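 TZM-bl cells got a single-round infection with 800 TCID50 of NL4-3 at various compound concentrations, top concentration 100 ng/mL. Luminescence was read 1 day post-infection. EC50 is the concentration giving a 50% decrease in luciferase RLU versus control wells, determined in at least triplicate.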

[6] = test system: Human immunodeficiency virus 1; experiment: Antiviral activity against HIV-1 harboring reverse transcriptase Y188L mutant infected in human MT4 cells assessed as inhibition of virus induced cytopathic effect measured after 5 days by MTT assay; type: functional, organism-based; details: Human immunodeficiency virus 1, MT4, 120 h; how it was run: as §1
[7] = test system: Human immunodeficiency virus 1; experiment: Antiviral activity against HIV-1 harboring reverse transcriptase RES056 mutant infected in human MT4 cells assessed as inhibition of virus induced cytopathic effect measured after 5 days by MTT assay; type: functional, organism-based; details: Human immunodeficiency virus 1, MT4, 120 h; how it was run: as §1
[8] = molecular target: Human immunodeficiency virus type 1 reverse transcriptase (Human immunodeficiency virus 1, UniProt Q72547); experiment: Inhibition of HIV-1 reverse transcriptase assessed as reduction in biotin-dUTP incorporation into cDNA incubated for 1 hr with DIG-dUTP, biotin-dUTP and dTTP followed by transferring onto streptavidin-coated plate and measured after 1 hr by ELISA
How it was run: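 Recombinant WT HIV-1 RT was tested with a Roche colorimetric kit. Enzyme, reconstituted template, DIG-dUTP, biotin-dUTP and dTTP were incubated 1 h at 37 °C in incubation buffer with or without inhibitor. The mix was then held 1 h at 37 °C on a streptavidin-coated plate, then anti-DIG-POD 1 h at 37 °C, then ABTS at 25 °C, and read at OD405.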

[9] = Cytotoxicity against human TZM-bl cells assessed as reduction in cell viability measured after 1 day by CytoTox-Glo assay; type: cell-based
How it was run: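 TZM-bl cells were cultured 1 day with various compound concentrations, in parallel with the antiviral assay, top concentration 100 ng/mL. Viable cells were measured by CytoTox-Glo. CC50 is the concentration causing a 50% reduction in cell viability.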

[10] = test system: Human immunodeficiency virus 1; experiment: Antiviral activity against HIV-1 harboring reverse transcriptase K103N mutant infected in human MT4 cells assessed as inhibition of virus induced cytopathic effect measured after 5 days by MTT assay; type: functional, organism-based; details: Human immunodeficiency virus 1, MT4, 120 h; how it was run: as §1
[11] = Selectivity index, ratio of CC50 for human MT4 cells to EC50 for wild type HIV-1 3B infected in human MT4 cells; type: toxicity, cell-based; details: read-out: Ratio CC50/EC50
[12] = test system: Human immunodeficiency virus 1; experiment: Antiviral activity against HIV-1 harboring reverse transcriptase E138K mutant infected in human MT4 cells assessed as inhibition of virus induced cytopathic effect measured after 5 days by MTT assay; type: functional, organism-based; details: Human immunodeficiency virus 1, MT4, 120 h; how it was run: as §1
[13] = test system: Human immunodeficiency virus 1; experiment: Antiviral activity against HIV-1 harboring reverse transcriptase F227L/V106A mutant infected in human MT4 cells assessed as inhibition of virus induced cytopathic effect measured after 5 days by MTT assay; type: functional, organism-based; details: Human immunodeficiency virus 1, MT4, 120 h; how it was run: as §1
[14] = test system: Human immunodeficiency virus 1; experiment: Antiviral activity against HIV-1 harboring reverse transcriptase L100I mutant infected in human MT4 cells assessed as inhibition of virus induced cytopathic effect measured after 5 days by MTT assay; type: functional, organism-based; details: Human immunodeficiency virus 1, MT4, 120 h; how it was run: as §1
[15] = Selectivity index, ratio of CC50 for human TZM-bl cells to EC50 for wild type HIV1 NL4-3 infected in human TZM-bl cells; type: toxicity, cell-based; details: read-out: Ratio CC50/EC50
How it was run: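 Selectivity index is CC50/EC50, with both values from the TZM-bl assays: NL4-3 single-round luciferase infection and CytoTox-Glo viability, each over 1 day.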

[16] = test system: Human immunodeficiency virus 1; experiment: Potency index, ratio of EFV EC50 to test compound EC50 for antiviral activity against HIV-1 harboring reverse transcriptase Y188L mutant infected in human MT4 cells assessed as inhibition of virus induced cytopathic effect measured after 5 days by MTT assay; type: functional; details: time 5 day

Compound | EC50 [1] [nM] | CC50 at 120 h [2] [µM] | EC50 [3] [µM] | EC50 [4] [nM] | EC50 [5] [nM] | EC50 [6] [nM] | EC50 [7] [nM] | IC50 [8] [nM] | CC50 at 24 h [9] [nM] | EC50 [10] [nM] | selectivity ratio [11] | EC50 [12] [nM] | EC50 [13] [nM] | EC50 [14] [nM] | selectivity ratio [15] | Ratio EC50 [16]
Cc1cc(C#N)cc(C)c1Oc1nc(Nc2ccc(C#N)cc2)ncc1SCC(=O)NCCCN1CCOCC1 | 3.7 | 24 | > 24 | 19.1 | 3.77 | 38.7 | 332 | 35 | > 179 | 2.2 | 6540 | 37.3 | 182 | 16.3 | > 48 | 
COCCNC(=O)/C=C/c1cnc(Nc2ccc(C#N)cc2)nc1Oc1c(C)cc(C#N)cc1C | 7.8 | > 267 | > 267 | 98 | 4.48 | 90.6 | 1490 |  | > 213 | 13.7 | > 34300 | 16.5 | 343 | 166 | > 48 | 1.6
Cc1cc(C#N)cc(C)c1Oc1nc(Nc2ccc(C#N)cc2)ncc1/C=C/C(=O)NCCN1CCN(S(C)(=O)=O)CC1 | 6.1 | 5.9 | > 5.86 | 48.6 | 4.16 | 101 | 808 |  | > 166 | 8.7 | 955 | 20.9 | 251 | 78.6 | > 40 | 
Cc1ccnc2c1NC(=O)c1cccnc1N2C1CC1 [NEVIRAPINE] |  | > 9.5 |  | 2320 | 281 | 3390 | 6750 |  | > 15000 | 1470 | > 113 | 72.8 | 2730 | 373 | > 53 | 
O=C1Nc2ccc(Cl)cc2[C@@](C#CC2CC2)(C(F)(F)F)O1 [EFAVIRENZ] | 2.5 | > 6.3 |  | 5.2 | 5.2 | 148 | 273 |  | > 6300 | 63.7 | > 2570 | 5.7 | 169 | 30.8 | > 1210 | 
Cc1cc(C#N)cc(C)c1Oc1nc(Nc2ccc(C#N)cc2)ncc1/C=C/C(=O)NCCOCCO | 27.1 | 61.8 | > 61.8 | 197 | 4.81 | 146 | 1050 |  | > 200 | 50.3 | 2280 | 47.1 | 318 | 227 | > 42 | 
Cc1cc(C#N)cc(C)c1Oc1nc(Nc2ccc(C#N)cc2)ncc1/C=C/C(=O)NCCN1CCOCC1 | 8.5 | 22.4 | > 22.4 | 108 | 3.44 | 123 | 1750 |  | > 190 | 18.5 | 2630 | 21.8 | 462 | 263 | > 56 | 
Cc1cn([C@H]2C[C@H](N=[N+]=[N-])[C@@H](CO)O2)c(=O)[nH]c1=O [ZIDOVUDINE] | 18.3 | > 7.5 |  | 8.7 | 7.5 | 9.9 | 20.1 |  | > 6300 | 12.6 | > 410 | 14.5 | 4.7 | 7 | > 1000 | 
Cc1cc(C#N)cc(C)c1Oc1nc(Nc2ccc(C#N)cc2)ncc1/C=C/C(=O)NCCCN1CCOCC1 | 10.5 | 23 | > 23 | 124 | 3.53 | 212 | 1210 |  | > 186 | 22 | 2200 | 22.6 | 443 | 254 | > 53 | 
Cc1cc(C#N)cc(C)c1Oc1nc(Nc2ccc(C#N)cc2)nc(N)c1Br [ETRAVIRINE] |  | > 4.6 |  |  | 1.45 | 15.5 | 60.2 |  | > 229 | 2.3 |  |  | 8.2 | 10.2 |  | 
